The source made the active and inactive calls. The calls are words filed in the database; no cut-off is given here.
Legend:
[1] = tested on: BT-483; experiment: Growth inhibition of human BT-483 cells at 40 uM after 48 hrs by MTT assay in presence of 10% FBS supplemented DMEM medium; type: functional, cell-based
In short: (§1)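 Cells seeded at 5 × 10³/well and allowed 24 h to attach, then exposed to compound (DMSO stock) or vehicle for 48 h in 10% FBS DMEM at 37 °C, 5% CO₂. MTT (2 mg/mL in PBS) added for a further 2 h; formazan dissolved in DMSO and read at 570 nm. Inhibition = (1 − At/Ac) × 100. GI₅₀ interpolated from dose-response curves; mean ± SEM of 4–6 experiments; top concentration 40 μM.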

[2] = tested on: HeLa; experiment: Growth inhibition of human HeLa cells after 48 hrs by MTT assay in presence of 10% FBS supplemented DMEM medium; type: functional; in short: as §1
[3] = tested on: CE81T; experiment: Growth inhibition of human CE81T cells at 40 uM after 48 hrs by MTT assay in presence of 10% FBS supplemented DMEM medium; type: functional, cell-based; in short: as §1
[4] = tested on: HeLa; experiment: Growth inhibition of human HeLa cells after 48 hrs by MTT assay in presence of 1 uM CuCl2; type: functional; in short: as §1
[5] = tested on: SKHep; experiment: Growth inhibition of human SKHep cells at 40 uM after 48 hrs by MTT assay in presence of 10% FBS supplemented DMEM medium; type: functional, cell-based; in short: as §1
[6] = tested on: HeLa; experiment: Growth inhibition of human HeLa cells after 48 hrs by MTT assay in presence of 100 uM ZnCl2; type: functional; in short: as §1
[7] = tested on: HeLa; experiment: Growth inhibition of human HeLa cells after 48 hrs by MTT assay in presence of 10 uM CuCl2; type: functional; in short: as §1
[8] = tested on: HeLa; experiment: Growth inhibition of human HeLa cells after 48 hrs by MTT assay in presence of 50 uM CuCl2; type: functional; in short: as §1
[9] = tested on: HeLa; experiment: Growth inhibition of human HeLa cells after 48 hrs by MTT assay in presence of 50 uM ZnCl2; type: functional; in short: as §1
[10] = target: T1, MAP kinase p38 (Homo sapiens) (UniProt O15264+Q15759+Q16539+P53778); experiment: Activation of p38 phosphorylation in human HeLa cells at 3 uM in presence of 10 uM CuCl2 and tempol after 2 hrs by Western blot; type: cell-based
In short: (§2)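 HeLa cells grown in DMEM with 10% FBS, 2 mM glutamine and penicillin/streptomycin at 37 °C, 5% CO₂. Treated cells were lysed and the extracts run on Western blot. Membranes were blocked overnight at 4 °C in TBST/5% non-fat milk. Probed with phospho- and total ERK1/2, p38 and JNK antibodies, then anti-mouse or anti-rabbit IgG (1:10,000, 1 h, RT), with ECL detection.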

[11] = tested on: HeLa; experiment: Induction of apoptosis in human HeLa cells assessed as procaspase-9 activation at 10 uM after 24 hrs by Western blot; type: functional, cell-based
[12] = Activation of JNK phosphorylation in human HeLa cells at 3 uM in presence of 10 uM CuCl2 by Western blot; type: cell-based; details: TDE = time-dependent effect; in short: as §2
[13] = tested on: HeLa; experiment: Induction of apoptosis in human HeLa cells assessed as accumulation at subG1 phase at 3 uM in presence of 10 uM CuCl2 after 24 hrs using propidium iodide staining by flow cytometry; type: functional
In short: (§3)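 HeLa cells exposed 24 h to test agent; controls were 0.5% DMSO and untreated cells. Optional additions were CuCl₂ 10 μM, tempol 1 mM or z-VAD. Cells were fixed in 80% ethanol and held at −20 °C. They were then stained 30 min at room temperature in the dark with PI 0.08 mg/mL, 0.1% Triton X-100 and RNase A 0.2 mg/mL in PBS. Subdiploid (sub-G1) fraction was quantified by flow cytometry as % of all events.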

[14] = tested on: HeLa; experiment: Stimulation of reactive oxygen species in human HeLa cells at 3 uM in presence of 5 uM CuCl2 after 1 hr by dihydroethidium dye based fluorescence assay; type: functional, cell-based
In short: (§4)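 HeLa cells grown in DMEM with 10% FBS, 2 mM glutamine, penicillin/streptomycin at 37 °C, 5% CO2. Compound given with CuCl2, with or without tempol 1 mM; 0.5% DMSO control, untreated blank. Dihydroethidium 5 µmol/L loaded 30 min, PBS wash, epifluorescence microscopy; four separate cultures, two to six coverslips each.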

[15] = tested on: HeLa; experiment: Activation of ERK phosphorylation in human HeLa cells at 3 uM after 2 hrs by Western blot; type: cell-based; in short: as §2
[16] = target: T1, MAP kinase p38 (Homo sapiens); experiment: Activation of p38 phosphorylation in human HeLa cells at 3 uM in presence of 10 uM CuCl2 by Western blot; type: cell-based; details: TDE = time-dependent effect; in short: as §2
[17] = tested on: HeLa; experiment: Induction of apoptosis in human HeLa cells assessed as PARP cleavage at 3 uM after 24 hrs by Western blot; type: functional, cell-based
[18] = Growth inhibition of human CE81T cells after 48 hrs by MTT assay in presence of 10% FBS supplemented DMEM medium; type: functional; in short: as §1
[19] = tested on: HeLa; experiment: Induction of apoptosis in human HeLa cells assessed as procaspase-3 activation at 3 uM after 24 hrs by Western blot; type: functional, cell-based
[20] = tested on: HeLa; experiment: Induction of apoptosis in human HeLa cells assessed as accumulation at subG1 phase at 3 uM after 24 hrs using propidium iodide staining by flow cytometry; type: functional; in short: as §3
[21] = tested on: HeLa; experiment: Induction of apoptosis in human HeLa cells assessed as accumulation at subG1 phase at 3 uM in presence of 1 mM tempol after 24 hrs using propidium iodide staining by flow cytometry; type: functional; in short: as §3
[22] = tested on: HeLa; experiment: Induction of apoptosis in human HeLa cells assessed as PARP cleavage at 10 uM after 24 hrs by Western blot; type: functional, cell-based
[23] = Activation of JNK phosphorylation in human HeLa cells at 3 uM in presence of 10 uM CuCl2 after 2 hrs by Western blot; type: cell-based; in short: as §2
[24] = tested on: HeLa; experiment: Induction of apoptosis in human HeLa cells assessed as accumulation at subG1 phase after 24 hrs by flow cytometry; type: functional, cell-based; in short: as §3
[25] = tested on: HeLa; experiment: Induction of apoptosis in human HeLa cells assessed as procaspase-3 activation at 10 uM after 24 hrs by Western blot; type: functional, cell-based
[26] = Activation of JNK phosphorylation in human HeLa cells at 3 uM after 2 hrs by Western blot; type: cell-based; in short: as §2
[27] = target: T1, MAP kinase p38 (Homo sapiens); experiment: Activation of p38 phosphorylation in human HeLa cells at 3 uM in presence of 10 uM CuCl2 after 2 hrs by Western blot; type: cell-based; in short: as §2
[28] = Growth inhibition of human BT-483 cells after 48 hrs by MTT assay in presence of 10% FBS supplemented DMEM medium; type: functional; details: BT-483, 48 h; in short: as §1
[29] = tested on: HeLa; experiment: Activation of ERK phosphorylation in human HeLa cells at 3 uM in presence of 10 uM CuCl2 by Western blot; type: cell-based; details: TDE = time-dependent effect; in short: as §2
[30] = tested on: HeLa; experiment: Induction of apoptosis in human HeLa cells assessed as procaspase-9 activation at 3 uM after 24 hrs by Western blot; type: functional, cell-based
[31] = tested on: HeLa; experiment: Activation of ERK phosphorylation in human HeLa cells at 3 uM in presence of 10 uM CuCl2 after 2 hrs by Western blot; type: cell-based; in short: as §2
[32] = target: T1, MAP kinase p38 (Homo sapiens); experiment: Activation of p38 phosphorylation in human HeLa cells at 3 uM after 2 hrs by Western blot; type: cell-based; in short: as §2
[33] = Growth inhibition of human SKHep cells after 48 hrs by MTT assay in presence of 10% FBS supplemented DMEM medium; type: functional; in short: as §1
[34] = tested on: HeLa; experiment: Activation of ERK phosphorylation in human HeLa cells at 3 uM in presence of 10 uM CuCl2 and tempol after 2 hrs by Western blot; type: cell-based; in short: as §2
[35] = Activation of JNK phosphorylation in human HeLa cells at 3 uM in presence of 10 uM CuCl2 and tempol after 2 hrs by Western blot; type: cell-based; in short: as §2
[36] = tested on: HeLa; experiment: Stimulation of reactive oxygen species in human HeLa cells at 10 uM in presence of 10 uM CuCl2 after 1 hr by dihydroethidium dye based fluorescence assay; type: functional, cell-based; in short: as §4

For `O=S(=O)(c1ccccc1)N1CCN(Cc2ccc3ccccc3c2O)CC1`, the GI50 [1] was “inactive”, the GI50 [2] was 38.6 µM and the GI50 [3] was “inactive”. For the same compound, the GI50 [4] was 40.1 µM, the GI50 [5] was “inactive” and the GI50 [6] was 20.1 µM. For the same compound, the GI50 [7] was 28.4 µM, the GI50 [8] was 22.6 µM and the GI50 [9] was 29.7 µM.

For `O=S(=O)(c1ccccc1)N1CCN(Cc2ccc3cccnc3c2O)CC1`, the Activity [10] was “inactive”, the Activity [11] was “Active” and the Activity [12] was “tde”. For the same compound, the GI50 [2] was 6.8 µM, the Activity [13] was 29.76% and the Activity [14] was “Active”. The Activity [15] was “inactive”, the Activity [16] was “tde” and the Activity [17] was “Active”. For the same compound, the GI50 [18] was 5.6 µM, the GI50 [4] was 2.5 µM and the Activity [19] was “Active”. For the same compound, the Activity [20] was 7.91%, the Activity [21] was 5.79% and the Activity [22] was “Active”. The Activity [23] was “Active”, the Activity [24] was “Dose-dependent effect” and the Activity [25] was “Active”. For the same compound, the Activity [26] was “inactive”, the Activity [27] was “Active” and the GI50 [6] was 7.3 µM. For the same compound, the GI50 [7] was 0.31 µM, the GI50 [28] was 10.7 µM and the Activity [29] was “tde”. For the same compound, the Activity [30] was “Active”, the Activity [31] was “Active” and the Activity [32] was “inactive”. For the same compound, the GI50 [8] was 0.27 µM, the GI50 [33] was 14.6 µM and the Activity [34] was “inactive”. The Activity [35] was “inactive” and the GI50 [9] was 7.5 µM.

With `CCN(CC)CCCC(C)Nc1ccnc2cc(Cl)ccc12` (stereo unspecified) [CHLOROQUINE] the GI50 [2] was 18.6 µM, the Activity [36] was “Active” and the GI50 [18] was 23.4 µM. It also gave a GI50 [4] of 6.1 µM, a GI50 [6] of 2.1 µM and a GI50 [7] of 5.3 µM. It also gave a GI50 [28] of 10.2 µM, a GI50 [8] of 4.4 µM and a GI50 [33] of 9.5 µM. It also gave a GI50 [9] of 5.6 µM.

Reference: ChEMBL document CHEMBL1152609, “Synthesis and pharmacological exploitation of clioquinol-derived copper-binding apoptosis inducers triggering reactive oxygen species generation and MAPK pathway activation” (2009)
